ADAM17 inh: ADAM17 inhibition, QFRET primary screen | recombinant ADAM17, EDANS/DABCYL FRET peptide cleavage | AID 720648 | inhibition, % at 6.95 µM | hit rate 0.83% among 370,000;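 active means inhibition above the mean of compounds lying between control limits plus 3 SD, set per campaign, cut at about 8.5% in these data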;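 further: 0% = DMSO-only wells as the low control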
Target sequence (P78536 215-824 limits assumed): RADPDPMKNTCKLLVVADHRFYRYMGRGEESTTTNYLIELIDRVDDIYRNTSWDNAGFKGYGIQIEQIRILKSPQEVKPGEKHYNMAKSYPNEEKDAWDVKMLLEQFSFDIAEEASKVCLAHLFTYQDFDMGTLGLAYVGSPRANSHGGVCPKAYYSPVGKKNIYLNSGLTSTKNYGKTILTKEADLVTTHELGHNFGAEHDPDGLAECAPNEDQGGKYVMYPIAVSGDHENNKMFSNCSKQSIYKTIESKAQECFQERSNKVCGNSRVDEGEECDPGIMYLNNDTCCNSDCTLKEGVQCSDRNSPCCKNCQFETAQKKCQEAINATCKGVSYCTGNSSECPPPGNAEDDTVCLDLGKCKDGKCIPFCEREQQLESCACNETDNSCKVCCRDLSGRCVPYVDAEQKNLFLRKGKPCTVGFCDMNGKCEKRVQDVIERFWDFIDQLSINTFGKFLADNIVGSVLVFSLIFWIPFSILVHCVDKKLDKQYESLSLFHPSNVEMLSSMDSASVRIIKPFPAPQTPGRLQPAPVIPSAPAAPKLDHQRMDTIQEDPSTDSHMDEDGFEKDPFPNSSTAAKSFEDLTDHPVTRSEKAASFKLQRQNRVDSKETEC
DDE Tn7 FP inh: disrupts Tn7 cyclic peptide binding to fibrin D-Dimer-E complex | P02675 | inhibition, % at 8.3 µM | hit rate 0.13% among 370,000 | FP displacement of FITC-Tn7 peptide from fibrin DD(E); 0% = median of compound wells per plate;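 active means inhibition above the mean of compounds falling within the control limits plus 3 SD of them, cut at about 14% in these data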;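 further: 0% = plate median of compound wells and 100% = 10 µM Aha-Tn7 peptide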
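Measure: % inhibition scaled between sample-field median and high-control FP; Test system: human fibrin DD(E); Quantity: 2 µM final DD(E) protein; Doses: one dose, 8.3 µM nominal; Schedule: compound with protein 10 min, then 3 h after probe, room temperature; Detection: fluorescence polarization; Medium: Tris buffer with calcium and detergent, pH 7.8.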
ADAM10 inh: inhibits human ADAM10; recombinant ADAM10, EDANS/DABCYL FRET peptide cleavage, 3 h; hit rate 0.62% among 370,000; inhibition, % at 7 µM; O14672;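 active means inhibition above a per-campaign cutoff equal to the mean of compounds falling between control-based bounds plus 3 SD, cut at about 20% in these data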;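 further: 0% = DMSO wells while the 100% control is not disclosed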
MT1-MMP act inh: MT1-MMP (human) activation inhibition | HT1080 RFP-PRO-GFP cells, GFP/RFP ratio fluorescence, overnight; percent of plate control window, DMSO zero | GFP/RFP ratio change, % at 20 µM | hit rate 0.061% among 360,000 | AID 651647;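 active means GFP/RFP ratio change of at least 30% with cell ATP level not reduced by more than half and red fluorescence within 50% of control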
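Material – HT1080 RFP-PRO-GFP cells · Control set – DMSO wells and RFP-L50D-GFP cells · Incubation – overnight cell settling, then overnight compound exposure, 37 °C, 5% CO2 · Compound dosing – single-point 20 µM compound, 1% DMSO · Read-out – GFP/RFP fluorescence ratio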
Tn6 DDE FP: disrupts Tn6 cyclic peptide binding to fibrin D-Dimer-E complex. P02675. Fibrin DD(E) TRITC-Tn6 fluorescence polarization displacement. inhibition, % at 8.3 µM. hit rate 0.21% among 370,000. AID 720509;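 active means inhibition above a per-campaign cutoff: mean of compounds within control limits plus 3 SD, cut at about 15% in these data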;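 further: 0% = median of all compound wells on the plate and 100% = blocking peptide control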
ADAM10 counter: counter-screen for ADAM17 exosite inhibitors: inhibitors of human ADAM10; shares compounds with ADAM17 inh; recombinant ADAM10, EDANS/DABCYL FRET peptide cleavage, 3 h; inhibition, % at 6.95 µM; hit rate 47% among 2,900;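 active means mean inhibition over the triplicate runs exceeds the activity threshold set in the earlier primary screen, cut at about 20% in these data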;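 further: 0% = DMSO wells and 100% = marimastat wells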
ADAM17 confirm: human ADAM17 inhibition, confirmation. hit rate 65% among 2,900. recombinant ADAM17, EDANS/DABCYL QFRET peptide cleavage. inhibition, % at 6.95 µM. AID 743257. shares compounds with ADAM17 inh;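 active means mean inhibition across replicates above the hit cutoff set in the primary screen, cut at about 8.5% in these data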;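 further: 0% = DMSO wells and 100% = marimastat wells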
Active calls of the source: *; / = not tested or not shown. Hits are enriched below; roughly 1.6% of the tested compounds scored in any of these assays.

SMILES	ADAM17 inh	DDE Tn7 FP inh	ADAM10 inh	MT1-MMP act inh	Tn6 DDE FP	ADAM10 counter	ADAM17 confirm
O=C(CCn1c2c(c3ccccc31)CCCC2)NNC(=O)c1ccc([N+](=O)[O-])cc1	11*	-4	16	-1	-6	17	9.9*
O=S(=O)(NCC(Nc1ccccc1)c1ccccc1)c1ccc(Cl)cc1 (configuration not stated)	9.0*	3	15	-1	1	36*	21*
CCOC(=O)CNC(=O)CN1CCCN(S(=O)(=O)c2ccc(Br)s2)CC1	1	-4	1	-4	2	/	/
CCOC(=O)[C@@]12CCCC=C1N(CCc1ccc(Cl)cc1)C(=O)[C@H]2CC(=O)N1CCN(C(=O)c2ccco2)CC1	0	-4	-6	/	-7	/	/
CCCC[C@H]1C2CC(OC(=O)Nc3ccccc3C)C(C2)[C@H]2CCCCN21 (some centres not stated)	-4	4	-4	/	2	/	/
O=C(OCCC1Oc2cccnc2NC1=O)c1ccc([N+](=O)[O-])cc1 (configuration not stated)	9.1*	-9	13	/	-6	2	6
CC1CCC(NC(=O)c2cnccn2)CC1 (configuration not stated)	12*	-3	3	0	4	3	2
CC(COc1ccc([N+](=O)[O-])cc1Cl)CN1CCC(C(O)(c2ccccc2)c2ccccc2)CC1 (configuration not stated)	6	-4	10	/	-2	/	/
CCOC(=O)N1CCN(C(=O)C[C@H]2C[C@@]3(C(=O)OC)C(=C[C@H](C(C)(C)C)O[C@@H]3C)N(CCc3ccc(OC)c(OC)c3)C2=O)CC1	-1	2	-1	/	9	/	/
O=C1NC(=S)SC1=Cc1ccccc1Cl	1	-3	5	5	-1	/	/
O=C(NCc1cccs1)c1cc(-c2ccccc2)nn1CC1CC(c2cccc([N+](=O)[O-])c2)=NO1 (configuration not stated)	11*	-4	16	-2	-6	27*	13*
CC(C)(NO)/C(=N/O)c1cccs1	9.2*	0	8	-1	-6	5	5
C[C@@H]1ON(C)[C@H]2C[C@H]3c4cc(-c5ccccc5)ccc4CCN3C[C@@H]12	-9	2	-32	/	7	/	/
CCNC(=O)O/N=C(\C)c1sc(-c2ccc(Cl)cc2)nc1C	9.8*	0	12	-1	0	7	8
COc1ccc(-c2cc(C(=O)NN=Cc3ccc(O)c(OC)c3)[nH]n2)cc1	-1	-2	-10	/	-7	/	/
O=[N+]([O-])c1ccc(N=Nc2ccc(O)c3ccccc23)cc1	/	/	/	-14	/	/	/
CC1CCC(NC(=O)C(NS(=O)(=O)c2cccc3nsnc23)C(C)C)CC1 (configuration not stated)	13*	0	1	-5	-2	5	7
CC(C)Oc1cccc(-c2n[nH]c(=S)n2N=Cc2ccc(OCc3ccccc3)cc2)c1	1	4	-4	/	1	/	/
CN(C)S(=O)(=O)c1cccc(NC(=O)c2cccc(S(=O)(=O)N3CCc4ccccc43)c2)c1	9.5*	5	12	-14	1	41*	22*
CSc1nnc(Cc2ccc3c(c2)OCO3)o1	-3	3	6	-2	1	/	/
O=C1NC(Cc2ccccc2)c2nc3ccc(F)cc3c(=O)n2-c2cc(Cl)ccc21 (configuration not stated)	13*	1	6	/	5	-6	1
O=C(CCNC(=O)c1ccc(Cl)cc1)NCCC1=CCCCC1	8.7*	-13	4	-2	0	14	9.2*
COc1ccc(CNC2CCC23CCCCC3)cc1OC (configuration not stated)	-3	-5	5	/	3	/	/
O=C(Nc1cccc(O)c1)c1ccc(S(=O)(=O)N2CCCCCC2)cc1	10*	1	10	5	-4	12	7
O=C(O)CCCN1C(=O)C2C3CCC(C3)C2C1=O (configuration not stated)	9.1*	-5	-10	3	-3	-11	-4
SMILES	ADAM17 inh	DDE Tn7 FP inh	ADAM10 inh	MT1-MMP act inh	Tn6 DDE FP	ADAM10 counter	ADAM17 confirm
CCCCOCC1CN(CCCC)S(=O)(=O)c2c(cccc2Sc2ccc(SC)cc2)O1 (configuration not stated)	3	-1	4	/	-8	/	/
Cc1ccc(OCCN2CCN(CC(O)Cn3c4ccccc4c4ccccc43)CC2)cc1 (configuration not stated)	-1	8	1	/	9	/	/
CCN(Cc1ccccc1)C(=O)CCCN1C(=O)COc2ccc(C)cc21	0	-3	-3	/	6	/	/
COc1ccc(C(O)c2nc(-c3cccc(C(F)(F)F)c3)cs2)cc1 (configuration not stated)	13*	-12	9	4	-10	27*	13*
CN(C(=O)CCN1CCCO1)C1CCCN(Cc2ccccc2F)C1 (configuration not stated)	9.0*	-4	-2	-1	-2	15	7
COc1ccc(CNC(=O)[C@H](C)NC(=O)C2CCN(C(=O)[C@@H](N)CCSC)CC2)cc1	-1	-1	-7	-1	1	/	/
CCN(CC)S(=O)(=O)c1cccc(C(=O)N[C@H](C(=O)OCC(=O)Nc2ccccc2)C(C)C)c1	11*	5	-4	1	13	5	4
O=C(Nc1ccc(N2CCCCC2)cc1)c1ccccc1	-3	9	0	7	-7	/	/
O=C(O)c1ccccc1C(=O)Nc1cc(C(F)(F)F)ccc1N1CCCC1	10*	-4	2	3	-2	8	4
Cc1ccccc1Nc1nc(N)nc(COC(=O)CCNS(=O)(=O)c2ccccc2)n1	12*	-5	9	-4	-9	-3	0
O=C(Nc1cccc(Oc2ccccc2)c1)C1Cc2c(-c3cccc(F)c3)ccnc2O1 (configuration not stated)	15*	-3	15	4	0	15	11*
CCOc1ccc(CCN2C(=S)N([C@@H](CC(C)C)CN3CCCC3CN3C(=S)NC[C@@H]3Cc3ccc(O)cc3)C[C@@H]2Cc2ccccc2)cc1 (some centres not stated)	3	-9	1	-4	-3	/	/

Compound activity from PubChem BioAssay.
